Source: ChEMBL document CHEMBL3808365, “Potent and Selective CK2 Kinase Inhibitors with Effects on Wnt Pathway Signaling in Vivo” (ACS Med Chem Lett, 2016)
Values after ≈ are worked out from the molar mass of the structure shown. Active and inactive are the calls of the source. No cut-off for these calls is given here.

Legend:
[1] = Antiproliferative activity against human SW620 cells after 72 hrs by alamar blue assay; assay type: functional; conditions: SW-620, 72 h
[2] = tested on: Mus musculus; experiment: In vivo inhibition of Wnt-associated Tcf4-luciferase gene transcription in human DLD1 cells xenografted in Ncr nu/nu mouse at 10 mg/kg, iv measured at 8 hrs; assay type: functional; conditions: DLD-1, iv
[3] = tested on: Mus musculus; experiment: Toxicity in ip dosed Ncr nu/nu mouse xenografted with human HCT-116 cells harboring beta-catenin mutation assessed as reversible body weight loss measured on day 25; assay type: organism-based; conditions: in vivo
[4] = biological target: Homeodomain-interacting protein kinase 2 (Homo sapiens) (UniProt Q9H2X6); conditions: 0.1 uM
[5] = biological target: Voltage-gated inwardly rectifying potassium channel KCNH2 (Homo sapiens, UniProt Q12809); experiment: Inhibition of human ERG expressed in CHO cells by patch clamp assay; assay type: cell-based
[6] = biological target: Homeodomain-interacting protein kinase 3 (Homo sapiens) (UniProt Q9H422); experiment: Inhibition of Hipk3 (unknown origin) at 0.1 uM by quantitative PCR
Procedure, shortened: (§1)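 Single-concentration screen at 0.1 μM, run as part of a selectivity panel of 402 kinases.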

[7] = tested on: Plasma; experiment: Drug uptake in Ncr nu/nu mouse plasma xenografted with human DLD1 cells at 10 mg/kg, iv measured up to 24 hrs; assay type: ADME, organism-based, DLD-1; conditions: in vivo
Procedure, shortened: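 Single 10 mg/kg IV dose in DLD-1 TOPflash xenograft mice; plasma drug concentration followed to 24 h.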

[8] = biological target: Dual specificity tyrosine-phosphorylation-regulated kinase 1A (Homo sapiens) (UniProt Q13627); experiment: Inhibition of Dyrk1a (unknown origin) at 0.1 uM by quantitative PCR; procedure, shortened: as §1
[9] = biological target: Death-associated protein kinase 3 (Homo sapiens) (UniProt O43293); experiment: Inhibition of Dapk3 (unknown origin) at 0.1 uM by quantitative PCR; procedure, shortened: as §1
[10] = Fraction unbound in human plasma at 10 uM by equilibrium dialysis method; assay type: ADME, cell-free
[11] = tested on: Mus musculus; experiment: In vivo inhibition of AKT phosphorylation at S129 in human DLD1 cells xenografted in Ncr nu/nu mouse at 10 mg/kg, iv measured up to 24 hrs; assay type: functional, organism-based; conditions: DLD-1
Procedure, shortened: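 DLD-1 TOPflash xenograft mice given a single 10 mg/kg IV dose; tumor AKT Ser129 phosphorylation assessed out to 24 h.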

[12] = Aqueous solubility of the compound in phosphate buffer at pH 7.4 incubated for 24 hrs by LC/MS/MS method; assay type: physicochemical
[13] = biological target: Bone morphogenetic protein receptor type-1B (Homo sapiens) (UniProt O00238); experiment: Inhibition of BMPR1b (unknown origin) at 0.1 uM by quantitative PCR
[14] = Antiproliferative activity against human DLD1 cells after 72 hrs by alamar blue assay; assay type: functional; conditions: DLD-1, 72 h
[15] = Antitumor activity against human HCT116 cells harboring beta-catenin mutation xenografted in Ncr nu/nu mouse at 30 mg/kg, ip administered as bolus dose for once in every week for 3 weeks; assay type: functional; conditions: HCT-116, ip, 504 h, read-out: TGI
Procedure, shortened: (§2)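 Mouse xenografts (HCT-116 β-catenin mutant; SW620 APC mutant) dosed at 30 mg/kg weekly for 3 cycles; efficacy expressed as % tumor growth inhibition.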

[16] = Antiproliferative activity against human […] cells after 72 hrs by alamar blue assay; assay type: functional; conditions: HCT-116, 72 h
[17] = tested on: HCT-116; experiment: Antitumor activity against human HCT116 cells harboring beta-catenin mutation xenografted in ip dosed Ncr nu/nu mouse administered as bolus dose for once in every week for 3 weeks; assay type: functional, organism-based
[18] = Intrinsic clearance in rat hepatocyte assessed per 10^6 cells; assay type: ADME, cell-based; conditions: hepatocytes, read-out: CLH
[19] = biological target: Death-associated protein kinase 2 (Homo sapiens) (UniProt Q9UIK4); experiment: Inhibition of Dapk2 (unknown origin) at 0.1 uM by quantitative PCR; procedure, shortened: as §1
[20] = tested on: SW-620; experiment: Antitumor activity against human SW620 cells harboring APC mutation xenografted in ip dosed Ncr nu/nu mouse administered as bolus dose for once in every week for 3 weeks; assay type: functional, organism-based
[21] = biological target: Homeodomain-interacting protein kinase 1 (Homo sapiens) (UniProt Q86Z02); experiment: Inhibition of Hipk1 (unknown origin) at 0.1 uM by quantitative PCR; procedure, shortened: as §1
[22] = tested on: Mus musculus; experiment: In vivo inhibition of active beta-catenin phosphorylation at Ser37 or Thr41 in human SW620 cells xenografted in iv dosed Ncr nu/nu mouse after 48 hrs by Western blot analysis; assay type: functional, organism-based; conditions: SW-620
Procedure, shortened: (§3)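 SW620 (APC mutant) xenograft mice dosed IV at 10 or 30 mg/kg; pAKT S129 and active β-catenin measured by Western blot of tumor lysates, one lane per vehicle- or compound-treated animal.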

[23] = tested on: L-Wnt3a; experiment: Inhibition of CK2 in mouse L-Wnt3a cells assessed as depletion of active form of beta-catenin after 1 hr by Western blot method; assay type: cell-based
[24] = biological target: Dual specificity tyrosine-phosphorylation-regulated kinase 4 (Homo sapiens) (UniProt Q9NR20); experiment: Inhibition of Dyrk4 (unknown origin) at 0.1 uM by quantitative PCR; procedure, shortened: as §1
[25] = biological target: Homeodomain-interacting protein kinase 4 (Homo sapiens) (UniProt Q8NE63); experiment: Inhibition of Hipk4 (unknown origin) at 0.1 uM by quantitative PCR; procedure, shortened: as §1
[26] = tested on: Mus musculus; experiment: Toxicity in Ncr nu/nu mouse xenografted with human SW620 cells harboring APC mutation assessed as reduction in body weight at 30 mg/kg, ip measured on day 25; assay type: organism-based, SW-620; parameters: scale not given: the % may be the effect or the level left; conditions: in vivo
Procedure, shortened: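 SW620 (APC mutant) xenograft mice dosed weekly for 3 cycles; body weight change in treated animals recorded on day 25 as mean % change.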

[27] = tested on: Mus musculus; experiment: In vivo inhibition of AKT phosphorylation in human SW620 cells xenografted in iv dosed Ncr nu/nu mouse after 48 hrs by Western blot analysis; assay type: functional, organism-based; conditions: SW-620; procedure, shortened: as §3
[28] = biological target: Dual specificity tyrosine-phosphorylation-regulated kinase 1B (Homo sapiens) (UniProt Q9Y463); experiment: Inhibition of Dyrk1b (unknown origin) 0.1 uM by quantitative PCR; procedure, shortened: as §1
[29] = Intrinsic clearance in human liver microsomes; assay type: ADME; conditions: read-out: CLH
[30] = biological target: Dual specificity tyrosine-phosphorylation-regulated kinase 3 (Homo sapiens) (UniProt O43781); experiment: Inhibition of Dyrk3 (unknown origin) at 0.1 uM by quantitative PCR; procedure, shortened: as §1
[31] = tested on: Mus musculus; experiment: Toxicity in ip dosed Ncr nu/nu mouse xenografted with human SW620 cells harboring APC mutation assessed as reversible body weight loss measured on day 25; assay type: organism-based, SW-620; conditions: in vivo
[32] = Inhibition of CK2 in mouse L-Wnt3a cells assessed as suppression of Wnt3a-mediated L S/L Super TOPFlash reporter gene transcription after 24 hrs; conditions: L Wnt-3A
[33] = Antitumor activity against human SW620 cells harboring APC mutation xenografted in Ncr nu/nu mouse at 30 mg/kg, ip administered as bolus dose for once in every week for 3 weeks; assay type: functional; conditions: SW-620, ip, 504 h, read-out: TGI; procedure, shortened: as §2
[34] = biological target: Casein kinase II subunit alpha (Homo sapiens, UniProt P68400); experiment: Inhibition of full length N-terminal 6xHis-tagged recombinant human CK2alpha expressed in fall armyworm Sf21 cells using BODIPY-FL-RRRDDDSDDD-CONH2 as substrate after 90 mins by mobility shift assay
[35] = biological target: Casein kinase II (Homo sapiens, UniProt P19784+P67870+P68400); experiment: Inhibition of CK2 in human DLD1 HA-myr-AKT1 cells assessed as suppression of AKTser129 phosphorylation after 3 to 24 hrs by Western blot analysis
Chain of Casein kinase II (P67870 whole entry): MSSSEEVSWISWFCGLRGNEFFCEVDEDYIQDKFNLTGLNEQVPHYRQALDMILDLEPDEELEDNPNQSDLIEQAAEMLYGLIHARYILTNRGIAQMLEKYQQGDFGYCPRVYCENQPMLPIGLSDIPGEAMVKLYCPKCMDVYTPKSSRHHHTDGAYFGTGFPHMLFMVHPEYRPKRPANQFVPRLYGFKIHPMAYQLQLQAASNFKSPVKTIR
Chain of Casein kinase II (P68400 whole entry): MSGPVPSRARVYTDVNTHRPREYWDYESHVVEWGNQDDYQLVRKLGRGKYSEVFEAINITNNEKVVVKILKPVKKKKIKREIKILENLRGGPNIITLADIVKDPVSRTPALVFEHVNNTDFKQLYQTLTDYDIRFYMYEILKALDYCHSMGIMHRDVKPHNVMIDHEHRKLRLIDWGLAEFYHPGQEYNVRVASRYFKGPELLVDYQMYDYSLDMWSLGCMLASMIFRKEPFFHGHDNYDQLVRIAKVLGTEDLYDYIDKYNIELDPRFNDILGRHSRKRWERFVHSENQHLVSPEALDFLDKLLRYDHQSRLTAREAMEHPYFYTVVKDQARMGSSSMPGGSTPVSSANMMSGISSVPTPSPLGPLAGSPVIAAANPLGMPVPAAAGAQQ
Chain of Casein kinase II (P19784 whole entry): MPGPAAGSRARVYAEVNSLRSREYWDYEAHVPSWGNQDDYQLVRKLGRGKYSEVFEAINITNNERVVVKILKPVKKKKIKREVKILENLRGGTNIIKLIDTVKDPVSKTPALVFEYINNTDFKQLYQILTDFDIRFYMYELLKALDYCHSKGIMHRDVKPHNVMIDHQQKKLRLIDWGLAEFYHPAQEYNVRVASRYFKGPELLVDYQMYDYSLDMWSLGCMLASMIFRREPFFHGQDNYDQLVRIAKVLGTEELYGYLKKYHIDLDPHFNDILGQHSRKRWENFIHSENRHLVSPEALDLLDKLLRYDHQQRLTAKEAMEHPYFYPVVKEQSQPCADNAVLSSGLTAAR

Chain of Casein kinase II subunit alpha (P68400 whole entry): as the sequence (P68400 whole entry) above
Chain of Homeodomain-interacting protein kinase 2 (Homo sapiens) (Q9H2X6 whole entry, looked up): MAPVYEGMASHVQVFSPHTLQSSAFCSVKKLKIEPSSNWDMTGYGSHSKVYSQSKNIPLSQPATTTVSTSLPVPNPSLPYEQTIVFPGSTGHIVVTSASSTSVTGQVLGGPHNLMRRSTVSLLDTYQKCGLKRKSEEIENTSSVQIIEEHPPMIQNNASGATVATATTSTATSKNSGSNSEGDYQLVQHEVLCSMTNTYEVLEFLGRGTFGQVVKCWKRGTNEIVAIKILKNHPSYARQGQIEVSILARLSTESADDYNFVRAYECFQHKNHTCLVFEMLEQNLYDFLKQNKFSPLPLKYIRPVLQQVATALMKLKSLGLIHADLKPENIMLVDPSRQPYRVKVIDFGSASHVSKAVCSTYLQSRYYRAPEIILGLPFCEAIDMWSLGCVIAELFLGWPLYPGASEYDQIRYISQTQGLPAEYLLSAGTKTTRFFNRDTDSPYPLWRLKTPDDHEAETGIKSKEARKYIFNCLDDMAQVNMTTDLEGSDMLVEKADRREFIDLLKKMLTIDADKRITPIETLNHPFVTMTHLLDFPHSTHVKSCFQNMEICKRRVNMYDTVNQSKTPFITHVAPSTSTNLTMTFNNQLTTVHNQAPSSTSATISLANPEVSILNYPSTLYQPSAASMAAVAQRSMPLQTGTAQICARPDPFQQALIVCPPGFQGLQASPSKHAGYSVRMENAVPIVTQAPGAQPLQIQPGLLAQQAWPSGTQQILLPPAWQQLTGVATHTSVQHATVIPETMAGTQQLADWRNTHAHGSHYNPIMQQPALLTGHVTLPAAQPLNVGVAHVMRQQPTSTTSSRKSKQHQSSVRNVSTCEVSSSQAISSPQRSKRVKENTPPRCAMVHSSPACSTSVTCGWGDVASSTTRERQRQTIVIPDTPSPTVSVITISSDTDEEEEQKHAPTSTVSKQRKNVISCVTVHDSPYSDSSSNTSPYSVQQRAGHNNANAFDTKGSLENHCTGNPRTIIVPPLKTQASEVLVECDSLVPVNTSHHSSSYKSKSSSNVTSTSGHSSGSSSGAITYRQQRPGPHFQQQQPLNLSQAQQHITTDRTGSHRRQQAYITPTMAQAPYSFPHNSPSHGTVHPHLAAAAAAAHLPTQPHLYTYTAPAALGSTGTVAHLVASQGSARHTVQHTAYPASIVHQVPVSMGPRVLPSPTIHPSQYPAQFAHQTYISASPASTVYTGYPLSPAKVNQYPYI
Chain of Homeodomain-interacting protein kinase 3 (Homo sapiens) (Q9H422 whole entry, looked up): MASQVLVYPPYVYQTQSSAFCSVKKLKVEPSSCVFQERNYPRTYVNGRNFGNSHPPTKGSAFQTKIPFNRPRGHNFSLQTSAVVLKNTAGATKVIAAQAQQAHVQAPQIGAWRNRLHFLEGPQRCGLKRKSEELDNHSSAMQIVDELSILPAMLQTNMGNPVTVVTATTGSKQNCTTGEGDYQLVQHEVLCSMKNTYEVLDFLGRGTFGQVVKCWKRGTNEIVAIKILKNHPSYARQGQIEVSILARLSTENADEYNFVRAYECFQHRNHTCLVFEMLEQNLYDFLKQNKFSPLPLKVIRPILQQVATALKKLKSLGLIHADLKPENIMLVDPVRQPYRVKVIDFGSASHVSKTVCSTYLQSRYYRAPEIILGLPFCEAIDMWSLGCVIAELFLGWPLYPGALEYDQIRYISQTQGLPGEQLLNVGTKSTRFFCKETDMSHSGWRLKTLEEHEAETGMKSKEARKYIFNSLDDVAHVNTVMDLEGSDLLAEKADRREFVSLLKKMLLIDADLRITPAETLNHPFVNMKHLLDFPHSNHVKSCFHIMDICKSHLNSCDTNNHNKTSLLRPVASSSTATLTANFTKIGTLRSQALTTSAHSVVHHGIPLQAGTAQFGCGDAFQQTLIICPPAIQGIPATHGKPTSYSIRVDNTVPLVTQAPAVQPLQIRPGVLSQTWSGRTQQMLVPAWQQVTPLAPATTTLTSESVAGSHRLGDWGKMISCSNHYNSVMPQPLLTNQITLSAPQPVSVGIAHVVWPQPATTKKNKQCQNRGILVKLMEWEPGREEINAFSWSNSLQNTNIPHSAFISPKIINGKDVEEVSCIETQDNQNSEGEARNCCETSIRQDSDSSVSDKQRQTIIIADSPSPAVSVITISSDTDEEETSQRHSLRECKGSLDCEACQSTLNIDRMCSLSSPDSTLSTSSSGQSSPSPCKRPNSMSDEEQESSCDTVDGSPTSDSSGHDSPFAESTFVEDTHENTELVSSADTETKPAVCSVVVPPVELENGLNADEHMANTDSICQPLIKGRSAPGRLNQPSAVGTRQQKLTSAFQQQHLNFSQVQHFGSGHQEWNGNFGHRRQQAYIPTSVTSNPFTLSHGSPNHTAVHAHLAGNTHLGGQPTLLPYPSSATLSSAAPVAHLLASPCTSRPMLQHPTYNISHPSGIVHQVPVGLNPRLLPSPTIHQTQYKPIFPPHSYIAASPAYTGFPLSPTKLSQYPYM
Chain of Dual specificity tyrosine-phosphorylation-regulated kinase 4 (Homo sapiens) (Q9NR20 whole entry): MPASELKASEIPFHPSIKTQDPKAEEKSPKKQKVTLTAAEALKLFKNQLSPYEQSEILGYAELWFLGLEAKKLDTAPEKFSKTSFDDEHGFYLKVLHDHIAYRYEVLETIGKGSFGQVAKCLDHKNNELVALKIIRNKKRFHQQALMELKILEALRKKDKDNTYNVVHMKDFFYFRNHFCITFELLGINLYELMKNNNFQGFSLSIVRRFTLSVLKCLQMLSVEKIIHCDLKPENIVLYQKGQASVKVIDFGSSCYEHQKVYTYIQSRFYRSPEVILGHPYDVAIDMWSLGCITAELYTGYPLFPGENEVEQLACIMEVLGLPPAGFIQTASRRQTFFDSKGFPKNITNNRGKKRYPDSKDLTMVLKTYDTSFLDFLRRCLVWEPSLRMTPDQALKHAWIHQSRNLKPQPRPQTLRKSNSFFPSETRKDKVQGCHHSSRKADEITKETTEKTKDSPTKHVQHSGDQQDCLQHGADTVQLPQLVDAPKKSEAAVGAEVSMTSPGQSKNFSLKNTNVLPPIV
Chain of Death-associated protein kinase 2 (Homo sapiens) (Q9UIK4 whole entry, looked up): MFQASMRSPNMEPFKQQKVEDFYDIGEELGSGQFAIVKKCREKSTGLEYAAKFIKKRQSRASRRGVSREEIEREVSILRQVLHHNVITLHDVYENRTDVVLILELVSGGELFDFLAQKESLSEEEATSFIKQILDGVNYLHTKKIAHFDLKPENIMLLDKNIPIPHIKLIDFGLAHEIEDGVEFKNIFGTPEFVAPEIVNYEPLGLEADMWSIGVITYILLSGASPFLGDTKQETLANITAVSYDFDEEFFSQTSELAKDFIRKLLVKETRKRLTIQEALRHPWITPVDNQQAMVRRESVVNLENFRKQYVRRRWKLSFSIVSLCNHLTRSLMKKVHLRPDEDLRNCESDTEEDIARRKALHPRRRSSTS
Chain of Bone morphogenetic protein receptor type-1B (Homo sapiens) (O00238 whole entry): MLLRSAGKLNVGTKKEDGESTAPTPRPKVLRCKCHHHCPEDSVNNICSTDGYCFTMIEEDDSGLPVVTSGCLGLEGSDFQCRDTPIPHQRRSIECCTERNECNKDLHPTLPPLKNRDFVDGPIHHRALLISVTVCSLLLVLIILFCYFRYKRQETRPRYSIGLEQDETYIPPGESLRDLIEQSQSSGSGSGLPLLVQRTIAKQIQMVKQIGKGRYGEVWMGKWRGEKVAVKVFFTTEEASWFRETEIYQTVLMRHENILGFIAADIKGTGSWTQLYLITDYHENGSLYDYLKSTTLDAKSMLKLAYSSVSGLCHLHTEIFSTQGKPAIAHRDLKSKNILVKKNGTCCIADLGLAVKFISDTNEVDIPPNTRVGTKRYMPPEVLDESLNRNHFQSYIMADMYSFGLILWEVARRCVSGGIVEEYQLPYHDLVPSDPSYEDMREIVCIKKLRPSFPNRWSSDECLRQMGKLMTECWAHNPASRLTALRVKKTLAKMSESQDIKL

## CC(=O)Nc1cc(Nc2cc(NC3CC3)n3ncc(C#N)c3n2)ccc1N(C)CCN
[1]
  GI50: 5 nM
[2]
  inhibition in vivo at 10 mg/kg: 40%
[3]
  Activity: Dose-dependent effect
[4]
  inhibition: > 50%
[5]
  IC50: > 100000 nM
[6]
  inhibition: > 50%
[7]
  Drug uptake: Not Active
[8]
  inhibition: > 50%
[9]
  inhibition: > 50%
[10]
  fraction unbound at 10 µM: 0.39
[11]
  inhibition: Active
[12]
  solubility at 24 h: > 1000 µM
[13]
  inhibition: 74%
[14]
  GI50: 50 nM
[15]
  inhibition in vivo at 30 mg/kg: 94%
[16]
  GI50: 10 nM
[17]
  TGI: Dose-dependent effect
[18]
  hepatocyte CLint: 8 µL/min/1e6 cells
[19]
  inhibition: > 50%
[20]
  TGI: Dose-dependent effect
[21]
  inhibition: > 50%
[22]
  inhibition: Dose-dependent effect
[23]
  inhibition: Dose-dependent effect
[24]
  inhibition: > 50%
[25]
  inhibition: > 50%
[26]
  Activity: 6.8%
[27]
  inhibition: Dose-dependent effect
[28]
  inhibition: > 50%
[29]
  microsomal CLint: 7 µL/min/mg
[30]
  inhibition: > 50%
[31]
  Activity: Dose-dependent effect
[32]
  IC50: 43 nM
[33]
  inhibition in vivo at 30 mg/kg: 74%

## CCN(CC)CCN(C)c1ccc(Nc2cc(NC3CC3)n3ncc(C#N)c3n2)cc1NC(C)=O
[10]
  fraction unbound at 10 µM: 0.23
[12]
  solubility at 24 h: > 1000 µM
[18]
  hepatocyte CLint: 27 µL/min/1e6 cells
[29]
  microsomal CLint: 44 µL/min/mg
[32]
  IC50: 390 nM

## CC(=O)Nc1cc(Nc2cc(NC3CC3)n3ncc(C#N)c3n2)ccc1N(C)CCCN(C)C
[10]
  fraction unbound at 10 µM: 0.22
[12]
  solubility at 24 h: > 1000 µM
[18]
  hepatocyte CLint: 15 µL/min/1e6 cells
[29]
  microsomal CLint: < 4 µL/min/mg
[32]
  IC50: 730 nM

## CC(=O)Nc1cc(Nc2cc(NC3CC3)n3ncc(C#N)c3n2)ccc1C
[1]
  GI50: 100 nM
[10]
  fraction unbound at 10 µM: 0.1
[14]
  GI50: 170 nM
[16]
  GI50: 80 nM
[18]
  hepatocyte CLint: 5 µL/min/1e6 cells
[29]
  microsomal CLint: 10 µL/min/mg

## CC(=O)Nc1cc(Nc2cc(NC3CC3)n3ncc(C#N)c3n2)ccc1N(C)C[C@@H](C)N
[34]
  IC50: < 3 nM
[10]
  fraction unbound at 10 µM: 0.33
[12]
  solubility at 24 h: 825 µM (≈ 358 µg/mL)
[35]
  IC50: 4 nM
[18]
  hepatocyte CLint: < 1 µL/min/1e6 cells
[29]
  microsomal CLint: < 3 µL/min/mg
[32]
  IC50: 400 nM

## CC(=O)Nc1cc(Nc2cc(NC3CC3)n3ncc(C#N)c3n2)ccc1N1CCC[C@@H](N(C)C)C1
[10]
  fraction unbound at 10 µM: 0.11
[12]
  solubility at 24 h: > 900 µM
[18]
  hepatocyte CLint: < 1 µL/min/1e6 cells
[29]
  microsomal CLint: 19 µL/min/mg
[32]
  IC50: 510 nM

## CC(=O)Nc1cc(Nc2cc(NC3CC3)n3ncc(C#N)c3n2)ccc1N(C)CCN1CCOCC1
[34]
  IC50: < 3 nM
[10]
  fraction unbound at 10 µM: 0.18
[12]
  solubility at 24 h: 275 µM (≈ 135 µg/mL)
[35]
  IC50: 5 nM
[18]
  hepatocyte CLint: > 300 µL/min/1e6 cells
[29]
  microsomal CLint: 135 µL/min/mg
[32]
  IC50: 300 nM

## CC(=O)Nc1cc(Nc2cc(NC3CC3)n3ncc(C#N)c3n2)ccc1N1CCN(C)CC1
[10]
  fraction unbound at 10 µM: 0.18
[12]
  solubility at 24 h: 570 µM (≈ 254 µg/mL)
[18]
  hepatocyte CLint: 7 µL/min/1e6 cells
[29]
  microsomal CLint: < 4 µL/min/mg
[32]
  IC50: 1100 nM

## CC(=O)Nc1cc(Nc2cc(NC3CC3)n3ncc(C#N)c3n2)ccc1N1CC[C@@H](N)C1
[34]
  IC50: < 3 nM
[10]
  fraction unbound at 10 µM: 0.32
[12]
  solubility at 24 h: 812 µM (≈ 350 µg/mL)
[35]
  IC50: 70 nM
[18]
  hepatocyte CLint: 2.5 µL/min/1e6 cells
[29]
  microsomal CLint: < 3 µL/min/mg
[32]
  IC50: 960 nM
